From ChEMBL document CHEMBL1127690, “Antiinflammatory 4,5-diarylpyrroles: synthesis and QSAR” (J Med Chem, 1994)
Each block holds one compound with its values, some of them ahead of it.

What was measured:
[1] = (§1) Safety assessment in car paw assay, po; type: toxicity
Rattus norvegicus [2] = species: Rattus norvegicus; assay: Antiinflammatory activity against adjuvant induced arthritis in male charles river rats; type: functional
Rattus norvegicus [3] = species: Rattus norvegicus; assay: Effective dose required for prevention of nonestablished adjuvant arthritis model wih an oral paw 18-day; type: functional; settings: 432 h
Rattus norvegicus [4] = species: Rattus norvegicus; assay: Compound was evaluated for 12 day tolerance in long evans rats; type: functional
[5] = Gastrointestinal safety of a compound relative to indomethacin and piroxicam; type: ADME
Outline: (§2)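 Male Sprague-Dawley rats (~165 g) received a single oral dose of drug or vehicle. Stomach and small intestine were examined for mucosal lesions under a 10× dissecting microscope in coded, randomized order. Any single lesion counted as positive. TD50 was calculated by the moving-average method.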

[6] = molecular target: T1, Polyunsaturated fatty acid 5-lipoxygenase (Rattus norvegicus, UniProt P12527); assay: Inhibitory activity against rat basophilic leukemia 5-lipoxygenase
T1 sequence (P12527 whole entry): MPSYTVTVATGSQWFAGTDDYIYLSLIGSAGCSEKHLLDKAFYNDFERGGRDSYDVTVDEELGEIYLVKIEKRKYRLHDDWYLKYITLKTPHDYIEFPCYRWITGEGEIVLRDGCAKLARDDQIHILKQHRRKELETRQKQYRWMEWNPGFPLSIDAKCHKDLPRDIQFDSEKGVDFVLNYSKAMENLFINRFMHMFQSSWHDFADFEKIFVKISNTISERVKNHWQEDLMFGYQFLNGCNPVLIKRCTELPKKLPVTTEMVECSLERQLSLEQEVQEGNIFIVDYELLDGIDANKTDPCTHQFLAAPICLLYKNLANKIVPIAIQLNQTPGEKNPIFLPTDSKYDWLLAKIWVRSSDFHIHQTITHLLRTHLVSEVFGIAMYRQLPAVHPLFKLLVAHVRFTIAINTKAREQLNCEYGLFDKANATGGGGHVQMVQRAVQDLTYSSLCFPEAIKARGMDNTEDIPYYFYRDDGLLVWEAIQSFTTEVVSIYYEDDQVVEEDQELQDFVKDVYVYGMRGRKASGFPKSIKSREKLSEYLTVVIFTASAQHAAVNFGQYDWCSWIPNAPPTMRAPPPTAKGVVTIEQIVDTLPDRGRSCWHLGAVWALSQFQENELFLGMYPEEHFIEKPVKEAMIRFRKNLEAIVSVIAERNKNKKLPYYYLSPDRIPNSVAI

Rattus norvegicus [7] = assay: Safety assessment in adjuvant induced arthritis rat model (AA),po; type: functional
Rattus norvegicus [8] = species: Rattus norvegicus; assay: Maximum tolerated dose for 12 days in long evans rats; type: functional
Rattus norvegicus [9] = assay: Safety assessment in adjuvant induced arthritis rat model (AA),day 18,po; type: functional; settings: 432 h
Mus musculus [10] = species: Mus musculus; assay: Activity in the mouse oral contact sensitivity model; type: functional
[11] = Elimination half life at dose of 10.6 uM/kg orally; type: ADME, organism-based; settings: in vivo, po
[12] = Maximum blood level reached at dose of 10.6 uM/kg orally; type: ADME, organism-based; design: dose 10.6 uM/kg, route oral; settings: in vivo, po
[13] = TD50/ED50 value of the compound; type: functional
Outline: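 Ratio of the GI lesion TD50 to the established adjuvant arthritis paw ED50, both measured orally in rats.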

[14] = Elimination half life at dose of 10.6 uM/kg intravenously; type: ADME, organism-based; settings: in vivo, iv
[15] = Maximum blood level reached after an dose of 10.6 uM/kg intravenously; type: ADME, organism-based; design: dose 10.6 uM/kg, route intravenous; settings: in vivo, iv
[16] = Volume of distribution at dose of 10.6 uM/kg intravenously; type: ADME, organism-based; settings: in vivo, iv
Mus musculus [17] = species: Mus musculus; assay: Effective dose of compound against analgesia was determined by phenylquinone writhing assay
Rattus norvegicus [18] = assay: as §1; type: functional
[19] = Ratio (12-day no effect/AA ED50) of the compound; type: functional
Outline: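 Maximum no-effect dose from the 12-day study divided by the adjuvant arthritis ED50. […] Read-outs were mortality, pharmacologic or toxic signs, body and organ weights and gross necropsy.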

Rattus norvegicus [20] = species: Rattus norvegicus; assay: Activity in the nonestablished adjuvant-induced arthritis model; type: functional
[21] = Gastrointestinal safety of a compound relative to indomethacin and piroxicam in rats; type: ADME, organism-based; settings: rat, in vivo; outline: as §2
[22] = Maximum blood level reached after an oral dose of 14.7 uM/kg intravenous route; type: ADME, organism-based; settings: in vivo
[23] = Elimination half life at dose of 14.7 uM/kg intravenous route; type: ADME, organism-based; settings: in vivo
[24] = Volume of distribution at dose of 14.7 uM/kg intravenous route; type: ADME, organism-based; settings: in vivo
[25] = Elimination half life at dose of 14.7 uM/kg oral route; type: ADME, organism-based; settings: in vivo
[26] = Maximum blood level reached after an oral dose 14.7 uM/kg oral route; type: ADME, organism-based; design: dose 14.7 uM/kg, route oral; settings: in vivo

Structure (SMILES): CS(=O)(=O)c1ccc(-c2[nH]c(SC#N)cc2-c2ccc(F)cc2)cc1
ED30 [1]: 268.5 µM/kg
ED50 (Rattus norvegicus [2]): 3.9 mg/kg
ED50 (Rattus norvegicus [3]): 7 mg/kg
no-effect dose (Rattus norvegicus [4]): >418 µM/kg
TD50 [5]: > 335 µmol/kg
IC50 [6]: 80 nM
ED50 (Rattus norvegicus [7]; read-out: ED50): 10.5 µmol/kg
Max tolerated dose (Rattus norvegicus [8]): >418 µM/kg
ED50 (Rattus norvegicus [9]; read-out: ED50): 18.8 µmol/kg
ED35 (Mus musculus [10]): 8 mg/kg

Structure (SMILES): CS(=O)(=O)c1ccc(-c2[nH]ccc2-c2ccc(F)cc2)cc1
ED50 (Rattus norvegicus [2]): > 100 mg/kg

Structure (SMILES): CS(=O)(=O)c1ccc(-c2[nH]c(I)cc2-c2ccc(F)cc2)cc1
ED50 (Rattus norvegicus [2]): 22 mg/kg

Structure (SMILES): CS(=O)(=O)c1ccc(-c2[nH]c(F)cc2-c2ccc(F)cc2)cc1
ED50 (Rattus norvegicus [2]): 0.31 mg/kg

Structure (SMILES): Cn1c(SC#N)cc(-c2ccc(F)cc2)c1-c1ccc(S(C)(=O)=O)cc1
ED50 (Rattus norvegicus [2]): > 27 mg/kg

half-life [11]: 47.5 h
Cmax [12]: 1.5 uM l-1
half-life [14]: 29.3 h
Cmax [15]: 2.8 uM l-1
Vd [16]: 4.3 L/kg
Structure (SMILES): CS(=O)(=O)c1ccc(-c2[nH]c(Br)c(Br)c2-c2ccc(F)cc2)cc1
ED50 (Rattus norvegicus [2]): 1.94 mg/kg
TD50 [5]: > 211 µmol/kg
TD50/ED50 [13]: > 113
ED50 (Rattus norvegicus [7]; read-out: ED50): 4.1 µmol/kg

Structure (SMILES): CCCCC1C(=O)N(c2ccccc2)N(c2ccccc2)C1=O [PHENYLBUTAZONE]
ED50 (Rattus norvegicus [2]): 10 mg/kg

Structure (SMILES): CS(=O)(=O)c1ccc(-c2[nH]c(Cl)c(Cl)c2-c2ccc(F)cc2)cc1
ED50 (Rattus norvegicus [2]): 1.5 mg/kg

Structure (SMILES): Cc1ccc(S(=O)(=O)n2c(Br)cc(-c3ccc(F)cc3)c2-c2ccc(S(C)(=O)=O)cc2)cc1
ED50 (Rattus norvegicus [2]): > 9 mg/kg

Structure (SMILES): CC(C)Cc1ccc(C(C)C(=O)O)cc1 (stereo not given) [IBUPROFEN]
ED50 (Rattus norvegicus [2]): 100 mg/kg

Structure (SMILES): CS(=O)(=O)c1ccc(-c2[nH]c(I)c(I)c2-c2ccc(F)cc2)cc1
ED50 (Rattus norvegicus [2]): 41.3 mg/kg

Structure (SMILES): Cn1c(Br)c(Br)c(-c2ccc(F)cc2)c1-c1ccc(S(C)(=O)=O)cc1
ED50 (Rattus norvegicus [2]): 4.16 mg/kg

Structure (SMILES): CSc1cc(-c2ccc(F)cc2)c(-c2ccc(S(C)(=O)=O)cc2)[nH]1
ED50 (Mus musculus [17]): 46.3 mg/kg
ED30 (Rattus norvegicus [18]): >276 µM/kg
Ratio [19]: > 30
ED50 (Rattus norvegicus [2]): 1.8 mg/kg
no-effect dose (Rattus norvegicus [4]): >99 µM/kg
ED50 (Rattus norvegicus [20]): 25 mg/kg
TD50 [21]: > 414 µmol/kg
TD50/ED50 [13]: > 83
ED50 (Rattus norvegicus [7]): 4.98 µM/kg
Max tolerated dose (Rattus norvegicus [8]): >199 µM/kg
ED50 (Rattus norvegicus [9]): 69.2 µM/kg

Structure (SMILES): CC(C)(C)OC(=O)n1c(Br)cc(-c2ccc(F)cc2)c1-c1ccc(S(C)(=O)=O)cc1
ED50 (Rattus norvegicus [2]): 31 mg/kg

Cmax [22]: 4.1 uM l-1
half-life [23]: 13.7 h
Vd [24]: 5.7 L/kg
half-life [25]: 17.3 h
Cmax [26]: 2.9 uM l-1
Structure (SMILES): CS(=O)(=O)c1ccc(-c2[nH]c(C#N)cc2-c2ccc(F)cc2)cc1
ED50 (Rattus norvegicus [2]): 1.3 mg/kg
TD50 [5]: > 381 µmol/kg
TD50/ED50 [13]: > 100
ED50 (Rattus norvegicus [7]; read-out: ED50): 3.82 µmol/kg
